Drawing on ChEMBL document CHEMBL4513216, “Probing the Open Global Health Chemical Diversity Library for Multistage-Active Starting Points for Next-Generation Antimalarials” (ACS Infect Dis, 2020), this text covers cytotoxicity for 97 compounds.

Structures are written as SMILES.

This data set can be described thus: Toxicity liver stage against HepG2, at 10uM. In kind it is cell-based. The arrangement: test concentration 10 uM, cell line HepG2-A16-CD81EGFP. To be noted: human, HepG2-A16-CD81EGFP cells; read-out: INHIBITION
The method in brief: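 Uninfected HepG2-A16-CD81EGFP cells, 3 × 10^3 per well, 1536-well, plated on prespotted compound at 10 μM final, parasite-free screening media added to match infected plates; puromycin 10 μM positive, DMSO 0.5% negative; run in parallel with 48 h PbLuc assay at 37 °C, 5% CO2; viability by CellTiter-Glo luminescence, normalized to controls.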
For the compound `O=C([C@@H]1COC[C@H]2CN(C3CCCC3)C[C@H]21)N1CCCCO1`, the cytotoxicity at 10 µM is -1.11%.
The same measure for `CC(=O)N1CC(=O)N(c2ccccc2)CC12CCN(Cc1cccs1)C2` (configuration not stated): -11.1%.
The same measure for `CN1CCN([C@@H]2CCN(C(N)=O)[C@H]2Cc2ccccc2)CC1`: 2.41%.
Regarding `CNC(=O)C1CCCN(C(=O)NCCC2Cc3ccccc3C2)C1` (configuration not stated), the cytotoxicity at 10 µM amounted to 15.4%.
The same measure for `NC(=O)c1ccc(S(=O)(=O)NC(=O)COc2ccc3c(c2)CCC3)cc1`: -2.27%; for `CNS(=O)(=O)CC1CCCN1C(=O)c1ccc2cc[nH]c2c1` (configuration not stated): -0.651%; for `c1nc(NCC2(N3CCOCC3)CCSC2)c2sccc2n1` (configuration not stated): 59.7%.
As to `CS(=O)(=O)N1CC2(CCN(C3CCCCC3)CC2)Cc2ccccc21`, the cytotoxicity at 10 µM was 4.92%.
Next, `O=S(=O)(Cc1cc(-c2ccccc2)no1)CC1CCCO1` (configuration not stated): 4.7%.
The same measure for `CCc1nc(N2CCN(CCOC)CC2)c2cnn(C)c2n1`: 0.363%; for `O=C(O)Cn1nc(C2CC2)c2c(-c3ccco3)ccnc21`: -3.96%.
Next, `CC(C)(C)NC(=O)COc1ccc(CNCc2ccccn2)cc1`: -11.5%; `CC(C)N(C)Cc1cncc2c1CCN(CC1CC1)C2`: -102%; `FC(F)(F)c1n[nH]c2c1CN(CCc1ccccn1)CC2`: 3.76%.
On to `CC(=O)N1CCOCC(Cc2ccc3c(ccn3C)c2)C1` (configuration not stated), for which the cytotoxicity at 10 µM is 4.3%.
The same measure for `Cc1ccc(N2CCCN(C(=O)CC3CCCO3)CC2)nn1` (configuration not stated): -3.68%; for `Cc1nc(C)n(CC2CCCCN2CC(=O)Nc2ccncc2)n1` (configuration not stated): -0.344%.
Next, `CCC(NC(=O)c1cnc(-c2cccnc2)nc1)c1ccnn1C` (configuration not stated): -2.11%; `CCN(Cc1cn(CC2CCNCC2)nn1)CC1CCCO1` (configuration not stated): -1.77%; `COc1cccc(C(=O)N2CCN(Cc3nc(C(C)C)no3)CC2)c1`: -18.7%.
In the case of `CCN(CC)Cc1cc(C(=O)N2CCCC(O)(CO)C2)c(C)o1` (configuration not stated), the cytotoxicity at 10 µM amounted to 7.87%.
Next, `O=C(c1cccs1)N1CCc2ncc(Cn3cncn3)n2CC1`: -89.8%; `CC(C)N(Cc1cccc(Cl)c1)Cc1nc2c(cnn2C)c(=O)[nH]1`: 1.97%.
Next, `Cc1cc(C(F)(F)F)nc(N2CCN3CCCC3C2)n1` (configuration not stated): 4.78%.
The same measure for `CS(=O)(=O)NCCCNC(=O)c1cnc(-c2ccsc2)s1`: -13.7%; for `O=C(c1cc[nH]n1)N1CCCC1c1ccccn1` (configuration not stated): -22.5%; for `CC(=O)c1ccc(CNC(=O)c2cc(C#N)cn2C)nc1C`: 5.44%.
For `COC(=O)c1cccc(S(=O)(=O)Nc2ccc(Cl)c(C(N)=O)c2)c1`, the cytotoxicity at 10 µM stood at 7.31%.
The same measure for `CNC(=O)[C@H]1C[C@@H]2CN(Cc3c(C)noc3C)C[C@@H]2N1C(C)=O`: -108%; for `O=C(NCc1ccc(-n2cncn2)nc1)c1cnccn1`: -5.18%.
On to `Cc1occc1C(=O)N1CCOC2(CCCC2)C1`, for which the cytotoxicity at 10 µM is -10.9%.
The same measure for `Cn1cc(C2CCCN2Cc2csc(-c3ccccc3)n2)cn1` (configuration not stated): -2.48%; for `COCC1c2nnn(CC3CC3)c2CCN1C(=O)N1CCCC1` (configuration not stated): -131%.
Next, `NC(=O)C(NC(=O)COCCc1ccccc1)c1ccccc1F` (configuration not stated): -11%.
Next, `COc1ccc(N2CCN(C(=O)c3nc(Cl)sc3C(C)C)CC2)cc1`: 3.17%; `O=C(COc1coc(CN2CCCC2)cc1=O)Nc1ccc(Cl)c(Cl)c1`: 0.0723%.
Take `N#Cc1cn(C2CC2)c(=O)n(Cc2noc(-c3ccsc3)n2)c1=O`: the cytotoxicity at 10 µM turned out to be 0.836%.
Next, `CCC(C)NC(=O)c1cccc(CNC(=O)CC(F)(F)F)c1` (configuration not stated): 6.99%; `N#Cc1ccc(CNCC(C(=O)N2CCOCC2)c2ccccc2)cc1` (configuration not stated): -11.9%; `CNC(=O)CC1CCN(C(=O)NCc2cn3c(C)cccc3n2)CC1`: 3.88%.
Next, `Fc1cccc(N2CCCC3(CN(Cc4ccccn4)CCO3)C2)c1` (configuration not stated): 2.29%; `COc1cc(-c2nc(C3CC3)nn2-c2ccnc(C)c2)nc(OC)n1`: 2.64%.
Next, `CCN(CC)c1ncccc1CNC(=O)c1cc2nc(C)cc(C)n2n1`: 6.43%; `Cc1ccc(CN2Cc3nnn(C)c3C(COCCN(C)C)C2)s1` (configuration not stated): -7.25%; `Cc1nc(C2CCN(C(=O)c3cscn3)CC2)c2sccn12`: -5.16%.
On to `COc1ccccc1NC(=O)CC(C)NCc1scnc1C` (configuration not stated), for which the cytotoxicity at 10 µM is 0.686%.
The same measure for `CN1CCC(N(C)CCC(=O)N2CCC(OCc3ccccc3)CC2)C1` (configuration not stated): -6.35%; for `CCc1noc(-c2cccc(OCC(=O)NC(C)C)c2)n1`: -6.53%; for `O=C(O)c1ccn(-c2ccccc2NS(=O)(=O)c2cccc(Cl)c2F)n1`: -3.36%.
The same measure for `Cc1noc(C)c1-c1cccc(C2CN(CC(=O)N(C)C)CCO2)n1` (configuration not stated): 0.025%; for `COc1ccc(Cl)cc1CNC(=O)CN1CCC2(CCOC2)C1` (configuration not stated): -61.7%; for `O=S1(=O)CCC(n2cc(C3=CCN(CCn4cccc4)CC3)cn2)C1` (configuration not stated): -8.5%.
As to `Cc1ccnc(CC(C)N(C)c2cc(CCN)nc(C)n2)c1` (configuration not stated), the cytotoxicity at 10 µM was -48%.
The same measure for `Cc1nccn1C1CCCN(C(=O)COCC(F)(F)F)C1` (configuration not stated): -12.1%.
Regarding `COC(=O)[C@H]1C[C@@H](O)CCN1S(=O)(=O)c1cc(Cl)ccc1OC`, the cytotoxicity at 10 µM is 5.1%.
Consider `NCCn1nc(C2CCN(Cc3ccccc3Cl)C2)c2nccnc21` (configuration not stated), for which the cytotoxicity at 10 µM is -14.9%.
Next, `COc1c(CNCC(O)c2ccc(C)cc2)c(C(C)C)nn1C` (configuration not stated): -10.6%; `COc1ccc(C(=O)N2CCOCC(CO)C2)cc1N1CCOCC1` (configuration not stated): -14%; `O=C(NC1COC2(CCN(Cc3ccccn3)CC2)C1)c1ccccn1` (configuration not stated): -4.74%.
For `O[C@H]1[C@H](NCCc2ccccn2)c2ccccc2C12CCNCC2`, the cytotoxicity at 10 µM came to 13.7%.
Next, `CN(C)[C@H]1COC[C@@H]2CN(Cc3ccc4c(c3)OCO4)C[C@@H]21`: 4.2%; `CC(=O)N1CCN(C(=O)Cc2cnc(-c3c(Cl)cccc3Cl)s2)CC1`: 7.27%.
Next, `CCN(CC1CCOC1)C(=O)CSCC(=O)Nc1ccc(C)cc1` (configuration not stated): -7.04%; `c1cnn(C2CN(c3nc(-c4ccncc4)nc4c3CCC4)C2)c1`: -43%.
For the compound `CNC(=O)Cc1ccccc1NC(=O)NCc1ccc(SC)cc1`, the cytotoxicity at 10 µM is -1.88%.
The same measure for `CC(C)n1ccc(-c2cc(C(=O)N3CCCC3)c3ccccn23)n1`: -2.7%.
The same measure for `Cn1cc(CN2CCn3cnc(COCC4CC4)c3C2)cn1`: 3.71%.
The same measure for `Cc1nc(N(C)C)nc(NCCc2cnccn2)c1C`: -1.22%; for `Cn1cncc1CN1CCC2(CC1)CCN2c1ncccn1`: 9.61%; for `CC1CCN(CCNC(=O)c2scnc2Cl)CC1`: -4.2%.
As to `CCc1cc(N2CCC(NCCc3ccccc3F)CC2)nc(C)n1`, the cytotoxicity at 10 µM worked out at 7.33%.
As to `CCS(=O)(=O)N1CCC2(CC1)CN(c1ccsc1)C(=O)CO2`, the cytotoxicity at 10 µM is -73.7%.
`CC(=O)N1CCN(CCNS(=O)(=O)c2ccc(F)c(F)c2)CC1`: the cytotoxicity at 10 µM came out at 8.81%.
Next, `CC(NCc1cccc(COC2CCCC2)c1)c1cnn(C)c1` (configuration not stated): 4.34%.
Next, `Nc1cccnc1N1CCCCCC1`: 4.45%.
Next, `Cc1noc(CNc2ccccc2N2CCCCC2)n1`: -25.4%; `Cc1cccc(N2CCN(C(=O)c3c(C)nn(C)c3C)CC2)c1C`: -7.28%; `Cc1[nH]ncc1C(=O)N1CCOC(c2cccs2)C1` (configuration not stated): 8.8%.
As for `CN1CC(C(=O)NCc2ccc(Br)cc2F)CC1=O` (configuration not stated), the cytotoxicity at 10 µM turned out to be 9.01%.
With `COC(=O)c1cnc2c(c(C)nn2C)c1OC`, the cytotoxicity at 10 µM was 0.822%.
Next, `COC1COC2(CCN(Cc3ccccc3F)CC2)C1` (configuration not stated): -5.58%; `C1CC(c2noc(C3CC3)n2)N(Cc2nc(C3CC3)no2)C1` (configuration not stated): -12.8%.
With `Cn1cc(C(=O)N2CCN(c3ccccc3)CC2)ccc1=O`, the cytotoxicity at 10 µM was -0.408%.
The same measure for `CC(C)(C)c1nnc(NCC(=O)N2CCc3sccc3C2)s1`: 5.62%; for `CC(C)CN1C[C@@H]2CN(S(=O)(=O)c3cccs3)C[C@@H]2C1=O`: 4.09%.
Next, `Cc1nc(C2CCCN2CC(=O)N(C)Cc2ccsc2)no1` (configuration not stated): -8.21%; `Cc1nc(CN(C)C(=O)Nc2cccc(C)c2C)no1`: -0.739%; `COc1cc2c(nn1)CCN(Cc1noc(CC(C)C)n1)C2`: -1.02%.
Next, `CCOc1ccc(S(=O)(=O)N(C)Cc2cnn(CC)c2)cc1`: 11.6%; `CCN(Cc1cnn(C)c1)C[C@H]1CC[C@@H](Cc2cccc(C#N)c2)O1`: 0.194%.
Consider `CC(C)COC[C@@H]1CC[C@H]2[C@H](CCN2C(=O)c2ccncc2F)O1`, for which the cytotoxicity at 10 µM is -0.58%.
The same measure for `Cc1nc2oc(C(=O)N3CCCC3)c(N)c2c2c1CCCC2`: -6.95%; for `C1CC(c2noc(C3CC3)n2)CN(Cc2noc(C3CC3)n2)C1` (configuration not stated): -5.16%.
Regarding `CCOC[C@@H]1CCC[C@@]12CN(Cc1cccnc1)CCO2`, the cytotoxicity at 10 µM was -65.7%.
Take `O=C(c1ccsc1)N1CCC2(CC1)CCN(S(=O)(=O)C1CC1)CC2`: the cytotoxicity at 10 µM is -109%.
Next, `N#Cc1cccc(N2CCCC3(CN(C(=O)c4ccc[nH]4)CCO3)C2)c1` (configuration not stated): 13.3%; `CC(C)CCN(C)Cn1ncc2cn(-c3ccccc3)nc2c1=O`: 6.72%.
